Experimental findings from ChEMBL document CHEMBL4330127, “Discovery of Novel Pyruvate Dehydrogenase Kinase 4 Inhibitors for Potential Oral Treatment of Metabolic Diseases” (J Med Chem, 2019) are described below.

Each structure is given as a SMILES string.

Data set [1] deals with T1, [Pyruvate dehydrogenase (acetyl-transferring)] kinase isozyme 4, mitochondrial (Homo sapiens, UniProt Q16654). Description: Inhibition of PDK4 (unknown origin) at 10 uM relative to control.
Target sequence in this assay (Q16654 whole entry, looked up): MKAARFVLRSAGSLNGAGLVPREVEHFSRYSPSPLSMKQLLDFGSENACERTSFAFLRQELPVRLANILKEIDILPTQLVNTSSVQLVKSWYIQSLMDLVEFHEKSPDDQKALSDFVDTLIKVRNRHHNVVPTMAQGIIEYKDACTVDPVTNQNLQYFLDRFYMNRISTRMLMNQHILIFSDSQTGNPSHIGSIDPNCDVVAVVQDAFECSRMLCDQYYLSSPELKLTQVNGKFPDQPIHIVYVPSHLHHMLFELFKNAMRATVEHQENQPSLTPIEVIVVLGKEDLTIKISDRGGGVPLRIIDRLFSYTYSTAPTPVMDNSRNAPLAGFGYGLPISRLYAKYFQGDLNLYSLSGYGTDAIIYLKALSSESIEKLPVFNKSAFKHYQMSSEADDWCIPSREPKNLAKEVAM
In data set [2] the target is T1, [Pyruvate dehydrogenase (acetyl-transferring)] kinase isozyme 4, mitochondrial. Description: Inhibition of PDK4 (unknown origin).
Target sequence in this assay (Q16654 whole entry): as the sequence (Q16654 whole entry, looked up) above
Data set [3] can be described thus: Metabolic stability in rat liver microsomes assessed as parent compound remaining after 30 mins by LC-MS/MS analysis. Type of data set: ADME, Microsome. The note with it: read-out: Stability.
A short description of data set [4]: Metabolic stability in human liver microsomes assessed as parent compound remaining at 1 uM after 30 mins by LC-MS/MS analysis. In general terms: Liver microsomes are a subcellular fraction often used to study metabolism.
Data set [5] addresses T1, [Pyruvate dehydrogenase (acetyl-transferring)] kinase isozyme 4, mitochondrial. Description: Inhibition of PDK4 in HEK293T cells assessed as reduction in PDHE1alpha phosphorylation at Ser-232 residue by measuring phosphorylated PDHE1alpha level at 10 uM after 24 hrs by Western blot analysis. The data set is classed as cell-based. Put shortly: (§1)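 HEK293T cells grown in high-glucose DMEM with 10% FBS at 37 °C, 5% CO2. Medium renewed after 24 h, then cells exposed to compound for 24 h and lysed. 20 μg protein per lane Western blotted with antibodies to phospho-PDHE1α Ser232, Ser293 and Ser300 and to total PDHE1α. Band intensity quantified relative to control; triplicate.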
In general terms: A western blot detects proteins with antibodies after separation by electrophoresis.
Target sequence in this assay (Q16654 whole entry, looked up): as above

Data set [6] has the same target. Description: Inhibition of PDK4 in HEK293T cells assessed as reduction in PDHE1alpha phosphorylation at Ser-293 residue by measuring phosphorylated PDHE1alpha level at 10 uM after 24 hrs by Western blot analysis. The data set is classed as cell-based. The gist of the method: as §1
Target sequence in this assay (Q16654 whole entry, looked up): as above
Data set [7] shares this target. Description: Inhibition of PDK4 in HEK293T cells assessed as reduction in PDHE1alpha phosphorylation at Ser-300 residue by measuring phosphorylated PDHE1alpha level at 10 uM after 24 hrs by Western blot analysis. The data set is classed as cell-based. The gist of the method:
as §1
Target sequence in this assay (Q16654 whole entry, looked up): as above

One may read the inhibition as the change of the read-out against control, counted positive when it falls. As to `O=C1c2ccccc2C(O)(C(F)(F)F)c2cccc(C3=CCN(C(=O)OCc4ccccc4)CC3)c21` (stereo not given), the inhibition in data set [1] came to 34.1%.

`CC(C(=O)O)n1cc(-c2cccc3c2C(=O)c2ccccc2C3=O)cn1` (stereo not given): the inhibition in data set [1] was 45.9%. The IC50 is the midpoint of a concentration-inhibition curve. Read a low IC50 as greater potency. `CC(C(=O)O)n1cc(-c2cccc3c2C(=O)c2ccccc2C3(O)C(F)(F)F)cn1` (stereo not given) came in with a half-inhibitory concentration (IC50) in data set [2] of 143 nM. In data set [1], this molecule had an inhibition of 47.2%. `O=C1c2ccccc2C(=O)c2c1cccc2C1=CCNCC1`: the inhibition in data set [1] worked out at 35.6%.

Consider `O=C1c2ccccc2C(=O)c2ccccc21`, for which the inhibition in data set [1] was found to be 40.7%. In turn, `O=C1c2ccccc2C(O)(C(F)(F)F)c2cccc(C3=CCNCC3)c21` (stereo not given) showed an inhibition in data set [1] of 29.7%.

For `CC(C)(C)OC(=O)N1CC=C(c2cccc3c2C(=O)c2ccccc2C3=O)CC1`, the concentration for half-maximal inhibition (IC50) in data set [2] was 600 nM. The inhibition in data set [1] turned out to be 53.4%. Consider `O=C1c2ccccc2C(=O)c2c1cccc2C1=CCN(C(=O)OCc2ccccc2)CC1`, for which, in data set [1], the inhibition was found to be 41.6%. Regarding `CS(=O)(=O)N1CC=C(c2cccc3c2C(=O)c2ccccc2C3=O)CC1`, the inhibition in data set [1] amounted to 29.5%. `CCOC(=O)C(C)n1cc(-c2cccc3c2C(=O)c2ccccc2C3(O)C(F)(F)F)cn1` (stereo not given): the inhibition in data set [1] stood at 36.9%. In data set [1], `CCOC(=O)C(C)n1cc(-c2cccc3c2C(=O)c2ccccc2C3=O)cn1` (stereo not given) displayed an inhibition of 29.4%. `O=C1c2ccccc2C(=O)c2c1cccc2-c1cccnc1`: the inhibition in data set [1] was found to be 25.4%. For the molecule `CC(C)(C)OC(=O)N1CCC(n2cc(-c3cccc4c3C(=O)c3ccccc3C4=O)cn2)CC1`, in data set [1], the inhibition worked out at 32.6%. `O=C1c2ccccc2C(=O)c2c1cccc2C1=CCN(C(=O)Nc2ccccc2)CC1` gave an inhibition in data set [1] of 32.6%. In turn, `O=C1c2ccccc2C(=O)c2c1cccc2-c1cnn(C2CCCCO2)c1` (stereo not given) had an inhibition in data set [1] of 24.3%.

In data set [1], `O=C1c2ccccc2C(O)(C(F)(F)F)c2cccc(-c3cnn(C4CCNCC4)c3)c21` (stereo not given) returned an inhibition of 30.2%.

In data set [1], `CC(C)(C)OC(=O)N1CCC(n2cc(-c3cccc4c3C(=O)c3ccccc3C4(O)C(F)(F)F)cn2)CC1` (stereo not given) yielded an inhibition of 32.1%. For the molecule `O=C1c2ccccc2C(=O)c2c1cccc2-c1cn[nH]c1`, the inhibition in data set [1] amounted to 32.9%. As to `O=C1CC2(CCCC2)CC(=O)N1CCCCN1CCN(c2ncccn2)CC1` [BUSPIRONE], the remaining at 0.5 h in data set [3] came to 0.1%. Further, the remaining at 0.5 h, 1 µM in data set [4] worked out at 4%. `O=C1c2ccccc2C(=O)c2c1cccc2-c1ccc(O)cc1`: the inhibition in data set [1] amounted to 35.9%. On to `O=C1c2ccccc2C(=O)c2c(Br)cccc21`, for which the inhibition in data set [1] is 37.8%. In data set [1], `O=C(O)c1ccc(-c2cccc3c2C(=O)c2ccccc2C3=O)cc1` yielded an inhibition of 30.4%. With `O=S(=O)(c1ccc(O)cc1O)N1Cc2cc(O)cc(O)c2C1`, the figures for the fold change (FC) in data set [5], in data set [6] and in data set [7] were 0.62, 0.98 and 0.93, respectively. For the same molecule, the inhibition in data set [1] amounted to 34.1%. Turning to `CC(C)(C)OC(=O)N1CC=C(c2cccc3c2C(=O)c2ccccc2C3(O)C(F)(F)F)CC1` (stereo not given), the inhibition in data set [1] is 17.3%.
